A short description of test [1]: Inhibition of cytosolic PLA2. An outline of the steps: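 Measured in RBL-2H3 cells stimulated with ionomycin.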
Test [2] relates to Gambusia affinis. The experiment in a line: Ichthyotoxicity against Gambusia affinis at 0.1 ppm.

This note sets out measurements from ChEMBL document CHEMBL1154569, “Scalarane and homoscalarane compounds from the nudibranchs Glossodoris sedna and Glossodoris dalli: chemical and biological properties” (J Nat Prod, 2000).

pIC50: −log10 of the molar value. The source made the active and inactive calls. The rule behind the calls is not given here.

As for `C[C@@H]1O[C@@H](O)[C@H]2C1=CC[C@H]1[C@]3(C)CC[C@H]4C(C)(C)CCC[C@]4(C)[C@H]3C[C@@H](O)[C@]21C`, the outcome in test [1] and in test [2] was inactive.
Take `CC(=O)OC[C@]12CCCC(C)(C)[C@@H]1CC[C@]1(C)[C@@H]2C[C@@H](O)[C@]2(C)[C@@H]3C(=CC[C@@H]12)[C@H](C)O[C@H]3O`: the outcome in test [1] and in test [2] was inactive.
`CC(=O)O[C@H]1C[C@@H]2[C@@]3(C)CCCC(C)(C)[C@@H]3CC[C@@]2(C)[C@@H]2CC=C3CO[C@@H](O)[C@@H]3[C@@]12C`: the result in test [1] and in test [2] was inactive.
The term pIC50 denotes the negative decadic logarithm of the IC50, by convention in mol/L. A higher pIC50 goes with a low IC50. On to `CC(=O)O[C@H]1C[C@@H]2[C@@]3(C)CCCC(C)(C)[C@@H]3CC[C@@]2(C)[C@@H]2CC=C(C=O)[C@H](C=O)[C@@]12C` [SCALARADIAL], for which the pIC50 in test [1] was 6.22. Besides, the result in test [2] was Active.
Consider `CC(=O)O[C@@H]1C[C@@H]2[C@@]3(C)CCCC(C)(C)[C@@H]3CC[C@@]2(C)[C@@H]2CC=C3CO[C@@H](O)[C@@H]3[C@@]12C`, for which the outcome in test [1] and in test [2] was inactive.
`CC(=O)OC[C@]12CCCC(C)(C)[C@@H]1CC[C@]1(C)[C@@H]2C[C@@H](O)[C@]2(C)[C@@H](C=O)C(C(C)=O)=CC[C@@H]12` had a pIC50 in test [1] of 4.74.
